One series has as its target hepsin (Homo sapiens, UniProt P05981). Description: Hepsin protease inhibition with optimal peptide substrate. The series is classed as biochemical. The method in brief:
(§1)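 Each enzyme is assayed with its optimal peptide substrate, and substrate concentrations are determined after 30 minutes.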

The target of the next series is T1, matriptase (Homo sapiens, UniProt Q9Y5Y6).
T1 sequence (Q9Y5Y6 1-855): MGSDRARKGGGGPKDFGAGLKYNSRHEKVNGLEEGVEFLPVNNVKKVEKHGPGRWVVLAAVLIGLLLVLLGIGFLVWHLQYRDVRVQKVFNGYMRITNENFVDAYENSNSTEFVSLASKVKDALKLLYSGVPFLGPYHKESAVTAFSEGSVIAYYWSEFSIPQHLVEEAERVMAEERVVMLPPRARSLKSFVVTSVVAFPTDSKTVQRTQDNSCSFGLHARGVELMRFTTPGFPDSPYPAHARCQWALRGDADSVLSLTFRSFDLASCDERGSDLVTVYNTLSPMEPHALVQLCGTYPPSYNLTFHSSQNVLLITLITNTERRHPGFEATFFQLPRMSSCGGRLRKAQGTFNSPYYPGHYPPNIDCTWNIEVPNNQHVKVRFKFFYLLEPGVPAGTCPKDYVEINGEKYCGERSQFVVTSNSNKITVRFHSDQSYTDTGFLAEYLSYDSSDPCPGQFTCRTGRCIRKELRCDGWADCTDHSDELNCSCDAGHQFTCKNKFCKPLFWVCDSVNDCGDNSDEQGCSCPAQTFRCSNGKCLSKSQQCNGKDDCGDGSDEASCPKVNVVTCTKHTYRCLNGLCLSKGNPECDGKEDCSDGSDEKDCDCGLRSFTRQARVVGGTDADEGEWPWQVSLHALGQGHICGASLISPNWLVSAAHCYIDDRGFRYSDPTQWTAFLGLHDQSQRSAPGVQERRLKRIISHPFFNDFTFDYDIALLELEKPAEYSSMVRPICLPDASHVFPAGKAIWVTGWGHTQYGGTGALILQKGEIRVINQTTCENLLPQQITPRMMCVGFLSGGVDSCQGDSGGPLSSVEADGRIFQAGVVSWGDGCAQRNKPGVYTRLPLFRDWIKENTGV
Description: Matriptase protease inhibition with optimal peptide substrate. The series is classed as biochemical. The essentials: as §1

Another series concerns trypsin. As to the kind of experiment: Trypsin inhibition. The series is classed as biochemical. The conditions noted are these: read-out: IC50 for trypsin.
The target of another series is thrombin (Homo sapiens, UniProt P00734). Description: Thrombin inhibition. The series is classed as biochemical.
Series [1] has as its system LNCaP cells. Description: In vitro cell toxicity, LNCaP. The series is classed as cell-based. Particulars: 48-hour, 0μM to 250μM.
The subject of series [2] is DU145 cells. Description: In vitro cell toxicity, DU145. The series is classed as cell-based. The conditions noted are these: DU145, 48-hour, 0μM to 250μM.
In another series the test system is PC3 cells. Description: In vitro cell toxicity, PC3. The series is classed as cell-based. Particulars: PC3, 48-hour, 0μM to 250μM.
The next series has as its system HepG2 cells. As to the kind of experiment: In vitro cell toxicity, HepG2. The series is classed as cell-based. The conditions noted are these: HepG2, 48-hour, 0μM to 250μM.
The test system of another series is DU145^TMPRSS2 cells. Description: Matrigel invasion assay, HGF-promoted. The series is classed as cell-based. Particulars: DU145^TMPRSS2, p<0.01. The essentials:
(§2)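 TMPRSS2 coding sequence is cloned and transfected into DU145 or PC3 cells, and stable lines are selected with antibiotic; vector-transfected cells are the controls. Invasion through Matrigel is measured with a commercial 96-well invasion kit, under standard culture (serum) conditions or with added HGF, alongside serum-free medium.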

The next series has as its system PC-3^TMPRSS2 cells. As to the kind of experiment: Matrigel invasion assay, HGF-promoted. The series is classed as cell-based. Particulars: PC-3^TMPRSS2, p<0.01. The essentials: as §2
In series [3] the test system is LNCaP cells. As to the kind of experiment: HGF-induced invasion assay. The conditions noted are these: natively express TMPRSS2, p<0.01. The series is classed as cell-based. The essentials: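 Invasion through basement-membrane matrix, measured with a commercial 96-well invasion kit. LNCaP cells are exposed to exogenous paracrine-acting HGF and compared with serum-free medium.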

For a further series, the system named is C4-2B cells. As to the kind of experiment: HGF-induced invasion assay. The series is classed as cell-based. Particulars: natively express TMPRSS2, p<0.01.
For a further series, the system named is TRAMP mice. Description: In vivo treatment of TRAMP mice: primary tumor and spontaneous metastasis. Also on record: species or system mouse. The conditions noted are these: 30mg/kg intraperitoneal three times per week, p=0.04 versus vehicle.
The subject of series [4] is DU145 cells. As to the kind of experiment: DU145 invasion with prostate fibroblast conditioned medium and TMPRSS2. The series is classed as cell-based.
The subject of a further series is prostate bone metastasis. The conditions noted are these: human clinical trials ref 42; cited from earlier work.

Each structure is given as a SMILES string. Counter-ions that a name gives are not always drawn.

These results are taken from publication PMC4409786 (Cancer discovery, 2014).

Sequence of hepsin (P05981 whole entry): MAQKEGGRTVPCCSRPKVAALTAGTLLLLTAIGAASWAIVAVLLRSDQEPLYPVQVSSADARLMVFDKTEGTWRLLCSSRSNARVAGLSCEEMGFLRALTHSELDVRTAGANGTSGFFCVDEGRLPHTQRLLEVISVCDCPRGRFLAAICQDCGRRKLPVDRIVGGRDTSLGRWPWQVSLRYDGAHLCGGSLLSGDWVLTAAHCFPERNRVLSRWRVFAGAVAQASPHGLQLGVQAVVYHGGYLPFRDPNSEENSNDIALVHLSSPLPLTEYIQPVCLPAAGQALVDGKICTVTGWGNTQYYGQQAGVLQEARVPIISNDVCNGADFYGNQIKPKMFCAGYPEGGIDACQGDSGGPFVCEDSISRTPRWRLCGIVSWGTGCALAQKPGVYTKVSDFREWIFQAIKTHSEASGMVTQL

A word on the IC50: it is the concentration needed to halve the response being measured. Take `CN(Cc1cc(Br)cc(Br)c1N)C1CCCCC1` [BHH, bromhexine hydrochloride]: the IC50 against hepsin was 35 µM; on matriptase it was 58 µM; with trypsin, over 100 µM; against thrombin it was over 100 µM. The toxicity entry in the series with LNCaP cells [1], with DU145 cells [2], with PC3 cells and in the series on HepG2 cells was “No significant toxicity” throughout. Further, the “migration and invasion phenotypes promoted by HGF” value in the series on DU145^TMPRSS2 cells and in the series with PC-3^TMPRSS2 cells was “significantly reduced” in each case. In addition, the HGF-induced invasion entry in the series with LNCaP cells [3] and in the series with C4-2B cells was “significantly attenuated” each time. The “incidence of distant metastasis to lung and liver sites” value in the series on TRAMP mice stood at 20%.

For the compound `Cc1[nH]c(/C=C2\C(=O)Nc3ccc(S(=O)(=O)N(C)c4cccc(Cl)c4)cc32)c(C)c1C(=O)N1CCN(C)CC1` [SU11274], in the series on DU145 cells [4], the “increase of cellular invasion by fibroblast conditioned medium and TMPRSS2” value was “abolished”.

Take `COc1cc2nccc(Oc3ccc(NC(=O)C4(C(=O)Nc5ccc(F)cc5)CC4)cc3)c2cc1OC` [cabozantinib]: in the series with prostate bone metastasis, the “prostate bone metastasis response” value is “Striking regressions”.
